Results taken from ChEMBL document CHEMBL4196108, “5-Aroylindoles Act as Selective Histone Deacetylase 6 Inhibitors Ameliorating Alzheimer's Disease Phenotypes” (J Med Chem, 2018).
The source made the active and inactive calls.

Key:
[1] = test system: Mus musculus; experiment: In vivo inhibition of HDAC6 in scopolamine-treated 3xTg-AD transgenic mouse brain hippocampal CA1 region assessed as increase in acetyl-alpha-tubulin level at 50 mg/kg, po administered daily for 3 months by immunohistochemical analysis; type: functional, organism-based
Outline: (§1)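 Female 3xTg-AD mice, standard diet to 6 months of age, then 50 mg/kg orally once daily for three months; memantine 30 mg/kg in water as comparator. Brains removed and hippocampal CA1 sections immunostained for acetyl-α-tubulin and phospho-tau Ser396 and Ser404. Mean ± STD; one-way ANOVA.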

[2] = test system: Rattus norvegicus; experiment: In vivo inhibition of HDAC6 in Wistar rat brain hippocampal CA1 region assessed as downregulation of scopolamine-mediated increase in Tau phosphorylation at Ser396/Ser404 residues by immunohistochemical analysis; type: functional, organism-based
Outline: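 Male Wistar rats, 7 weeks old, dosed orally at 25 mg/kg in 1% carboxymethyl cellulose/0.5% Tween 80 once daily. Scopolamine 1 mg/kg i.p. 90 min before test trial (controls excluded). Morris water maze (hidden platform escape latency), elevated plus maze (started at open-arm end, time to closed arm), then CA1 phospho-tau Ser396/Ser404 immunohistochemistry.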

[3] = test system: Mus musculus; experiment: In vivo inhibition of HDAC6 in 3xTg-AD transgenic mouse brain hippocampal CA1 region assessed as downregulation of scopolamine-mediated increase in Tau phosphorylation at Ser396 residue at 50 mg/kg, po administered daily for 3 months by immunohistochemical analysis; type: functional, organism-based; outline: as §1
[4] = biological target: T1, Protein deacetylase HDAC6 (Mus musculus) (UniProt Q9Z2V5); experiment: Inhibition of HDAC6 binding to HSP90 in mouse Neuro-2a cells transfected with pCAX FLAG APP and pRK5-EGFP-Tau P301L plasmids at 1 uM after 24 hrs by coimmunoprecipitation analysis; type: cell-based
T1 sequence (whole entry): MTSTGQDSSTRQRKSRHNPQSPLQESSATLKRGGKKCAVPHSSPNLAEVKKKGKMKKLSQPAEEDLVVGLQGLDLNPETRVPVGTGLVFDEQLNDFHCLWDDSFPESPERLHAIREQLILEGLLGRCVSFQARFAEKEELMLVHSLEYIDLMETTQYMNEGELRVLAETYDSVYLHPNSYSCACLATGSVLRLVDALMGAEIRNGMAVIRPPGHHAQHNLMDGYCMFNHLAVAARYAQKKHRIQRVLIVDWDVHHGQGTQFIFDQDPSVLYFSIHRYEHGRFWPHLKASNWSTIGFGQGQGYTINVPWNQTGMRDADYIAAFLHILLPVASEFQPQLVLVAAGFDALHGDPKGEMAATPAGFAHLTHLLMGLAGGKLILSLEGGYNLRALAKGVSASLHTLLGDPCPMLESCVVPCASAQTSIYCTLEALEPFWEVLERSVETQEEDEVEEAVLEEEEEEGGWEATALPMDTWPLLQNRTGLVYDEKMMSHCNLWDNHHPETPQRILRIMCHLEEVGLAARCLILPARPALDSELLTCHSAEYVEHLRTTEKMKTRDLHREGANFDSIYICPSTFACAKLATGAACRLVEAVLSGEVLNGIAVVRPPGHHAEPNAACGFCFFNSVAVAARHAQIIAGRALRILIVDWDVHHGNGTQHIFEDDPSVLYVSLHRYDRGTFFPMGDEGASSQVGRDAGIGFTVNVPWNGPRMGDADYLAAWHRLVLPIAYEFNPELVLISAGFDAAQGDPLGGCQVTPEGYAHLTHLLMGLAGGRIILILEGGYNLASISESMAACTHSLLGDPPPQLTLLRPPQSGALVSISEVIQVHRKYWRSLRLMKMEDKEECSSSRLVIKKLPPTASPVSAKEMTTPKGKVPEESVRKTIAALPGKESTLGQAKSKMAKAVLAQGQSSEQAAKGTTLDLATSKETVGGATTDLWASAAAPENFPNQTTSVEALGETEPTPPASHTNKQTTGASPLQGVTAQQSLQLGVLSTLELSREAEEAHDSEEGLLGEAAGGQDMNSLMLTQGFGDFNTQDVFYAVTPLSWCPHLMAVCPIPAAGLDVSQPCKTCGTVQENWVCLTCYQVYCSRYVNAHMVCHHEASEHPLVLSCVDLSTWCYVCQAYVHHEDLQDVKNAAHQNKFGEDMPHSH
Outline: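 SH-SY5Y and Neuro-2a cells cotransfected 24 h with APP695/Tau P301L plasmids, treated 24 h at 1 µM (ACY-1215 reference). 30 µg lysate immunoprecipitated overnight at 4 °C with anti-HDAC6 or anti-acetyl-lysine antibodies plus protein A/G beads, run on 8% SDS-PAGE, probed for Hsp90; Hsp70 by immunoblot. Three independent experiments.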

[5] = test system: Mus musculus; experiment: In vivo inhibition of HDAC6 in 3xTg-AD transgenic mouse brain hippocampal CA1 region assessed as downregulation of scopolamine-mediated increase in Tau phosphorylation at Ser404 residue at 50 mg/kg, po administered daily for 3 months by immunohistochemical analysis; type: functional, organism-based; outline: as §1

Measured: inhibition

COc1ccc(C(=O)c2ccc3c(ccn3Cc3ccc(C(=O)NO)cc3)c2)cc1
active: all assays above
